Assay results as given in ChEMBL document CHEMBL3526015, “Metabolism of the c-Fos/activator protein-1 inhibitor T-5224 by multiple human UDP-glucuronosyltransferase isoforms” (Drug Metab Dispos, 2011).

What was measured:
Type in all cases: ADME
[1] = molecular target: T1, UDP-glucuronosyltransferase 1A3 (Homo sapiens, UniProt P35503); experiment: Drug metabolism assessed as Vmax/Km ratio for human UGT1A3-mediated T-5224 acyl O-glucuronide formation per mg protein after 10 to 60 mins in presence of UDP-glucuronic acid by HPLC method; details: recombinant enzyme
T1 sequence (P35503 whole entry): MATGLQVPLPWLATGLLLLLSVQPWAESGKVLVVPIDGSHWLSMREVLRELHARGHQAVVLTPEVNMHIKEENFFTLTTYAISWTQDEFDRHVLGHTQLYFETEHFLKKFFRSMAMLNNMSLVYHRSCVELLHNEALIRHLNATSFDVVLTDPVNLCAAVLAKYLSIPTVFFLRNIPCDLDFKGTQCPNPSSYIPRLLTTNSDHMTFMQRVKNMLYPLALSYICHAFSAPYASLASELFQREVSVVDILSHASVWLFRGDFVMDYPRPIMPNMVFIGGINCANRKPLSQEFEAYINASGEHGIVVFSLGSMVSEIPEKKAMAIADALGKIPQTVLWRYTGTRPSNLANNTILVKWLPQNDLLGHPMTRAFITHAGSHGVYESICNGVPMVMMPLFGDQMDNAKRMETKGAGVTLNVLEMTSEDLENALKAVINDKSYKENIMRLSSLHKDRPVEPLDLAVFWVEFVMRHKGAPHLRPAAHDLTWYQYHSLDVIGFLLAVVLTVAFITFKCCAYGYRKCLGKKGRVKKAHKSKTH
In short: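 Kinetics used recombinant UGT1A1, 1A3 or 1A8 (0.1 mg protein/mL) with T-5224 at 1–50 μM, 2 mM UDPGA and 60 min at 37°C, in triplicate. G2/G3 were measured by HPLC at 290 nm and fitted to a substrate-inhibition model (Vmax, Km, Ksi). UGT content was quantified by immunoblot, and kcat = Vmax/E0 was derived from it.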

Cytochrome P450 1A2 = molecular target: T2, Cytochrome P450 1A2 (Homo sapiens, UniProt P05177); experiment: Drug metabolism assessed as human CYP1A2-mediated metabolite formation at 2 uM after 30 mins by HPLC method; details: recombinant enzyme, 0.5 h
T2 sequence (P05177 whole entry): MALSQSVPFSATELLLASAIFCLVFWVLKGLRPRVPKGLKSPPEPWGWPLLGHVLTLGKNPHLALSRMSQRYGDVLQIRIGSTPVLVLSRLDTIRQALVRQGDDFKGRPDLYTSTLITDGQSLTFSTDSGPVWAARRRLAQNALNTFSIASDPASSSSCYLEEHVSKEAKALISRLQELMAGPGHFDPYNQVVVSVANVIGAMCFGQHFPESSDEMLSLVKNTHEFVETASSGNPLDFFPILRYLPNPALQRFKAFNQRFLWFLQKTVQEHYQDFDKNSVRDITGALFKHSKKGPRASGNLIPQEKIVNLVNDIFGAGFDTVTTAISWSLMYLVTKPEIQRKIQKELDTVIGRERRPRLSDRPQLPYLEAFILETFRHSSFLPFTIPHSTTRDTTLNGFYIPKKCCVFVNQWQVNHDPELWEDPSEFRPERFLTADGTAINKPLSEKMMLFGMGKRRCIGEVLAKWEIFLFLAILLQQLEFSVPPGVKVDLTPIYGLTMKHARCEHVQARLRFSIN
In short: (§1)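 Each recombinant human P450 was used at 50 pmol/mL with an NADPH-generating system and 2 μM 14C-T-5224 (0.5% DMSO final). Buffer was 100 mM Tris-HCl pH 7.5, except 100 mM potassium phosphate pH 7.4 for CYP2A6 and CYP2C9*1. Incubation ran 30 min at 37°C and was stopped with acetonitrile/methanol. Radioactive metabolite peaks were detected by C18 HPLC.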

Cytochrome P450 2C19 = Cytochrome P450 2C19 (Homo sapiens, UniProt P33261); experiment: Drug metabolism assessed as human CYP2C19-mediated metabolite formation at 2 uM after 30 mins by HPLC method; details: recombinant enzyme, 0.5 h; in short: as §1
Chain of Cytochrome P450 2C19 (P33261 whole entry): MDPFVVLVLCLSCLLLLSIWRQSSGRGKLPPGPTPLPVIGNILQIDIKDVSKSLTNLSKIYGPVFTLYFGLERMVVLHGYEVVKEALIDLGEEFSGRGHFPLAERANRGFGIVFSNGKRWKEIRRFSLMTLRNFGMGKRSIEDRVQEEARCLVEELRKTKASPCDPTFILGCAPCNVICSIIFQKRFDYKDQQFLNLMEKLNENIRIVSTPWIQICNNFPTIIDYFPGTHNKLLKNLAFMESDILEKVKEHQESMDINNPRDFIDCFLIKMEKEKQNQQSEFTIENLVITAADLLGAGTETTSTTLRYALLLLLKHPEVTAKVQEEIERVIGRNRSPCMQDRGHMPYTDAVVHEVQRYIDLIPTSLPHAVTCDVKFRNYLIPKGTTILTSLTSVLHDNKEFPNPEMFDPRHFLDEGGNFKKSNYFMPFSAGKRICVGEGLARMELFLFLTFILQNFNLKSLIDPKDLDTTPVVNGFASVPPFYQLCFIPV

[2] = molecular target: T3, UDP-glucuronosyltransferase 1A1 (Homo sapiens, UniProt P22309); experiment: Drug metabolism assessed as human UGT1A1-mediated T-5224 acyl O-glucuronide formation at 5 to 50 uM after 60 mins in presence of UDP-glucuronic acid by HPLC method; details: recombinant enzyme, 1 h
T3 sequence (P22309 whole entry): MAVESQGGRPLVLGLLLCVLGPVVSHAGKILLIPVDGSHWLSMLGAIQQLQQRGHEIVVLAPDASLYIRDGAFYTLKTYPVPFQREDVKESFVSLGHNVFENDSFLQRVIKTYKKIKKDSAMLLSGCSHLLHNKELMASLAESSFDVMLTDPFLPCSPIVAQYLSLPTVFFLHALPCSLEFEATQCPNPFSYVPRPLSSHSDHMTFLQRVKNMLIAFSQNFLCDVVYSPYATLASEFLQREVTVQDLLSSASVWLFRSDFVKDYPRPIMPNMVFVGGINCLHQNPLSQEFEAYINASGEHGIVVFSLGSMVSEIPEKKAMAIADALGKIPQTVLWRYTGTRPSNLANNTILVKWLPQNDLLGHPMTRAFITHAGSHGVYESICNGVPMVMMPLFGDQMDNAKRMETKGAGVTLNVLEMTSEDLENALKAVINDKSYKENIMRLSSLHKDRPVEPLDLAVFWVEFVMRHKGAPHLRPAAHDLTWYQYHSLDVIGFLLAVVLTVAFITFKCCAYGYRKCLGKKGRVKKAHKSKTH

Vmax/Km [1]: 15.5 µL/min
Drug metabolism (Cytochrome P450 1A2): metabolite_not_detected
Drug metabolism (Cytochrome P450 2C19): metabolite_not_detected
Drug metabolism [2]: metabolite_detected
Compound: O=C(O)CCc1cc(C(=O)c2ccc(OC3CCCC3)cc2O)ccc1OCc1ccc2c(O)noc2c1
